Test results: ChEMBL document CHEMBL3085732, “Synthesis and pharmacological evaluation of aminothiazolomorphinans at the mu and kappa opioid receptors” (J Med Chem, 2013)
The source made the active and inactive calls.

Tests used:
[1] = molecular target: T1, Mu-type opioid receptor (Homo sapiens, UniProt P35372); assay: Antagonist activity at human mu opioid receptor transfected in CHO cells assessed as inhibition of […] [35S]GTPgammaS binding after 60 mins by scintillation counting analysis relative to control; type: functional, cell-based
T1 sequence (P35372 whole entry): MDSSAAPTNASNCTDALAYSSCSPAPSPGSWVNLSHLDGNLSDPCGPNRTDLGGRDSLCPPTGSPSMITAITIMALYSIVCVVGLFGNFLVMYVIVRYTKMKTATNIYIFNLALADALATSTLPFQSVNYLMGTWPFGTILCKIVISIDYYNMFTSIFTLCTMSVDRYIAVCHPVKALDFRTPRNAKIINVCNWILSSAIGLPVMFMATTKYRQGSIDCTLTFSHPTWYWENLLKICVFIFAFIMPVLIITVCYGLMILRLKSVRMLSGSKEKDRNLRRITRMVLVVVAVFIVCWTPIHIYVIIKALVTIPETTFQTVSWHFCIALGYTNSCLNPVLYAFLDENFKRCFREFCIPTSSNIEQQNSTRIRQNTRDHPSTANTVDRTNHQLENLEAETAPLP

[2] = molecular target: T2, Kappa-type opioid receptor (Homo sapiens, UniProt P41145); assay: Agonist activity at human kappa opioid receptor transfected in CHO cells assessed as stimulation of [35S]GTPgammaS binding after 60 mins by scintillation counting analysis relative to control; type: functional, cell-based
T2 sequence (P41145 whole entry): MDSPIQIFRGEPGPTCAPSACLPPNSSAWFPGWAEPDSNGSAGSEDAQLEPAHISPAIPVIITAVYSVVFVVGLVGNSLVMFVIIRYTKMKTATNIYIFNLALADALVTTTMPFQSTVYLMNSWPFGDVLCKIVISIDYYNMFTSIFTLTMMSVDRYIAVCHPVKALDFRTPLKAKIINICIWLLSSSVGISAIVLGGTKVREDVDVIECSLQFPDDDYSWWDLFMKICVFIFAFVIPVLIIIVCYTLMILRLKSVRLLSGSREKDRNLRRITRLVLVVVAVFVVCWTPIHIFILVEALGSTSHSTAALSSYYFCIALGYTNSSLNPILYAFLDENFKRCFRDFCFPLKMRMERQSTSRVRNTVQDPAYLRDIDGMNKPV
Procedure, shortened: (§1)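 Membranes from CHO cells stably expressing human KOR (15 μg protein/tube) or MOR (7.5 μg protein/tube) were incubated for 60 min at 30 °C with 12 compound concentrations, 3 μM GDP and […] [35S]GTPγS. Nonspecific binding used 10 μM GTPγS. Filtration, scintillation counting; % stimulation over basal. ≥3 experiments, triplicate.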

[3] = molecular target: T1, Mu-type opioid receptor; assay: Antagonist activity at human mu opioid receptor transfected in CHO cells assessed as inhibition of DAMGO-induced [35S]GTPgammaS binding after 60 mins by scintillation counting analysis relative to control; type: functional, cell-based
Procedure, shortened: (§2)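 Membranes from CHO cells expressing human MOR (7.5 μg protein/tube) were incubated with test compound plus 200 nM DAMGO, 3 μM GDP and […] [35S]GTPγS. Incubation was 60 min at 30 °C in Tris/MgCl2/NaCl/EGTA buffer, pH 7.4. Bound label was measured by filtration and scintillation counting. At least 3 experiments, each in triplicate.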

[4] = molecular target: T1, Mu-type opioid receptor; assay: Agonist activity at human mu opioid receptor transfected in CHO cells assessed as stimulation of [35S]GTPgammaS binding after 60 mins by scintillation counting analysis relative to control; type: functional, cell-based; procedure, shortened: as §1
[5] = molecular target: T2, Kappa-type opioid receptor; assay: Agonist activity at human kappa opioid receptor transfected in CHO cells assessed as stimulation of [35S]GTPgammaS binding after 60 mins by scintillation counting analysis; type: functional, cell-based; procedure, shortened: as §1
[6] = molecular target: T1, Mu-type opioid receptor; assay: Antagonist activity at human mu opioid receptor transfected in CHO cells assessed as inhibition of DAMGO-induced [35S]GTPgammaS binding after 60 mins by scintillation counting analysis; type: functional, cell-based; procedure, shortened: as §2
[7] = molecular target: T1, Mu-type opioid receptor; assay: Agonist activity at human mu opioid receptor transfected in CHO cells assessed as stimulation of [35S]GTPgammaS binding after 60 mins by scintillation counting analysis; type: functional, cell-based; procedure, shortened: as §1
[8] = organism: Homo sapiens; assay: Selectivity ratio of Ki for human delta opioid receptor to Ki for human kappa opioid receptor
[9] = organism: Homo sapiens; assay: Selectivity ratio of Ki for human mu opioid receptor to Ki for human kappa opioid receptor
[10] = molecular target: Delta-type opioid receptor (Homo sapiens, UniProt P41143); assay: Displacement of [3H]-naltrindole from human delta opioid receptor transfected in CHO cells after 3 hrs; type: cell-based
Sequence of Delta-type opioid receptor (P41143 whole entry): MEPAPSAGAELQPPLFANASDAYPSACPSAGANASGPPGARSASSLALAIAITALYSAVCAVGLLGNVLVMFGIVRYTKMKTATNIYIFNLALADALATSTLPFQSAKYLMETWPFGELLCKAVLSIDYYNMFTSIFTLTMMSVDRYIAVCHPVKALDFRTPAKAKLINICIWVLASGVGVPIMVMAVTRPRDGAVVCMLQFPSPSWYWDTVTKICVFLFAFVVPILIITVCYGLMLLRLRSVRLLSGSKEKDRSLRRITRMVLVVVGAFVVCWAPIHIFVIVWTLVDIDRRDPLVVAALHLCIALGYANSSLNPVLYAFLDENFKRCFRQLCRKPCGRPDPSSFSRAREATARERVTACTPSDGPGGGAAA

[11] = molecular target: T2, Kappa-type opioid receptor; assay: Displacement of [3H]-U69593 from human kappa opioid receptor transfected in CHO cells after 60 mins; type: cell-based
[12] = molecular target: T1, Mu-type opioid receptor; assay: Displacement of [3H]-DAMGO from human mu opioid receptor transfected in CHO cells after 60 mins; type: cell-based
[13] = tested on: Rattus norvegicus; assay: (§3) Reduction of reward potentiation effect of cocaine in ip dosed Sprague-Dawley rat assessed as blockade of cocaine-madiated reduction of intracranial self-stimulation threshold administered for 15 mins prior to cocaine challenge measured 15 mins post dose and 1 hr post cocaine challenge; type: functional, organism-based
Procedure, shortened: (§4)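 Male Sprague-Dawley rats carried medial forebrain bundle electrodes and were trained by the rate-frequency method to stable thresholds (n=6/cohort). Baseline came from three 15-min functions. Test drug was given i.p. in increasing doses: 0, 0.5, 1.0, 2.0 mg/kg, or 0, 3.0, 10.0, 30.0 mg/kg. […] Data were expressed as 100 × post/pre.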

[14] = tested on: Rattus norvegicus; assay: Toxicity in Sprague-Dawley rat assessed as suppression of intracranial self-stimulation reward function at 4 mg/kg, ip measured over 15 to 60 mins; type: organism-based; design: dose 4 mg/kg, route intraperitoneal; conditions: in vivo
Procedure, shortened: (§5)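 Male Sprague-Dawley rats with lateral hypothalamic medial forebrain bundle electrodes were given test drug i.p. in increasing doses (n=6/cohort). One series was 0–4.0 mg/kg in 20% DMSO/water; the other was 1.0–30.0 mg/kg in 0.9% saline. ICSS thresholds and maximum response rates were measured over four 15-min rate-frequency trials after baseline. Results were expressed as 100 × post/pre-treatment.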

[15] = tested on: Rattus norvegicus; assay: Toxicity in Sprague-Dawley rat assessed as suppression of intracranial self-stimulation reward function at 0.25 to 2 mg/kg, ip measured for 1 hr; type: organism-based; design: dose 0.25-2 mg/kg, route intraperitoneal; conditions: in vivo; procedure, shortened: as §5
[16] = tested on: Rattus norvegicus; assay: Toxicity in Sprague-Dawley rat assessed as suppression of intracranial self-stimulation reward function at 1 to 30 mg/kg, ip measured for 1 hr; type: organism-based; design: dose 1-30 mg/kg, route intraperitoneal; conditions: in vivo; procedure, shortened: as §5
[17] = tested on: Rattus norvegicus; assay: as §3, with “threshold at 3 to 30 mg/kg” for “threshold”; type: functional, organism-based; procedure, shortened: as §4

SMILES	Imax [1]	Emax [2] [%]	Imax [3] [%]	Emax [4] [%]	EC50 [5] [nM]	IC50 [6] [nM]	EC50 [7] [nM]	Ratio Ki [8]	Ratio Ki [9]	Ki [10] [nM]	Ki [11] [nM]	Ki [12] [nM]	Activity [13]	Activity [14]	Activity [15]	Activity [16]	Activity [17]
COc1ccc2c(c1)[C@]13CCN(CC4CC4)[C@H](C2)[C@@H]1Cc1sc(NC(C)=O)nc1C3	inactive	120	60	47	140	500	80	0.51	0.73	4.6	9	6.6	–	–	–	–	–
Oc1ccc2c(c1)[C@@]13CCCC[C@H]1[C@@H](C2)N(CC1CCC1)CC3 [BUTORPHAN]	–	–	–	–	–	–	–	–	–	–	–	–	Dose-dependent effect	Toxic	Non-toxic	–	–
CNc1nc2c(s1)C[C@H]1[C@H]3Cc4ccc(O)cc4[C@@]1(CCN3CC1CC1)C2	27%	85	76	25	1.3	2.5	0.52	5.1	1.7	0.43	0.084	0.14	–	–	–	–	–
Nc1nc2cc3c(cc2s1)C[C@@H]1[C@@H]2CCCC[C@]32CCN1CC1CC1	inactive	–	–	–	–	–	–	–	–	–	–	–	–	–	–	–	–
CNc1nc2c(s1)C[C@H]1[C@H]3Cc4ccc(OC)cc4[C@@]1(CCN3CC1CC1)C2	inactive	140	76	28	97	650	51	0.44	2.7	1.6	3.6	9.6	–	–	–	–	–
COc1ccc2c(c1)[C@]13CCN(CC4CC4)[C@H](C2)[C@@H]1Cc1sc(N)nc1C3	inactive	140	69	24	49	640	39	6.8	3.5	13	1.9	6.7	–	–	–	–	–
Nc1nc2c(s1)C[C@H]1[C@H]3Cc4ccc(O)cc4[C@@]1(CCN3CC1CC1)C2	49%	59	–	–	0.61	–	–	–	–	–	–	–	–	–	–	Non-toxic	inactive
